Test results from ChEMBL document CHEMBL4513216, “Probing the Open Global Health Chemical Diversity Library for Multistage-Active Starting Points for Next-Generation Antimalarials” (ACS Infect Dis, 2020).

Assay: Toxicity liver stage against HepG2, at 10uM
Assay type: cell-based
Parameters: test concentration 10 uM, cell line HepG2-A16-CD81EGFP
Conditions: human, HepG2-A16-CD81EGFP cells; read-out: INHIBITION
In short: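 Uninfected HepG2-A16-CD81EGFP cells, 3 × 10^3 per well, 1536-well, plated on prespotted compound at 10 μM final, parasite-free screening media added to match infected plates; puromycin 10 μM positive, DMSO 0.5% negative; run in parallel with 48 h PbLuc assay at 37 °C, 5% CO2; viability by CellTiter-Glo luminescence, normalized to controls.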

| Compound | cytotoxicity at 10 µM [%] |
| --- | --- |
| CC(C)CCN1C(=O)c2ccc(C(=O)NCCc3c[nH]cn3)cc2C1=O | -12.5 |
| CCCN1CCN(C(=O)Cc2cccnc2)[C@H]2CS(=O)(=O)C[C@H]21 | -8.26 |
| CC(C)c1noc(OCc2cccc(C#N)c2)n1 | -43.6 |
| Cc1cc(C)cc(Nc2nc(C)cc(=O)n2CC(=O)NC(C)C)c1 | -7.3 |
| CN1CC[C@H](N(Cc2ccccc2)C2COC2)C[C@H](O)C1 | 4.27 |
| c1ccc(N(CCn2cncn2)CC2CC2)cc1 | 3.04 |
| Cc1csc(C2CCCCN2C(=O)Cn2cncn2)n1 (stereo unspecified) | -0.0679 |
| CC(NC(=O)NCC1(c2ccccc2)CCC1)c1nncn1C (stereo unspecified) | -10.4 |
| CCC(CO)N(C/C(C)=C/c1ccco1)Cc1ccco1 (stereo unspecified) | -3.41 |
| Cc1cnc(CN(C)C2CCCN(Cc3noc(C4CC4)n3)C2)cn1 (stereo unspecified) | -2.13 |
| O=C(O)c1ccc(S(=O)(=O)Nc2ccc(Cl)c(F)c2)c(F)c1 | -14.3 |
| CC(C)CCN1C(=O)C2(NC(=O)c3ccccc3O2)c2ccccc21 (stereo unspecified) | 4.02 |
| O=C(c1ccco1)N1CC2(CCNCC2)c2cc(Cl)ccc21 | 0.199 |
| Cc1ccc(CN2CCC3(CC2)NC(=O)CC3c2ccncc2)cc1C (stereo unspecified) | 3.75 |
| Cc1ccc(CN2CCC3(CC(C(=O)NC4CCC4)=NO3)C2)o1 (stereo unspecified) | -97.5 |
| O=S(=O)(NCc1ccccc1)N(Cc1ccccn1)CC1CCCO1 (stereo unspecified) | 1.62 |
| CC(C)(C)c1ncc(CNCC2CCCN2c2cccnn2)s1 (stereo unspecified) | -3.33 |
| CCCS(=O)(=O)NCC(C)c1ccc(F)c(F)c1 (stereo unspecified) | -6.82 |
| Fc1ccc(F)c(CN2CCC(c3cc4ncccc4cn3)CC2)c1 | -5.14 |
| Cc1cccc(-n2c(C)cc(C(=O)NS(C)(=O)=O)c2C)c1 | -4.08 |
| Cc1nnc(NCC2(c3ccccc3)CCOCC2)c(C#N)c1C | 7.35 |
| Cc1ncc2c(n1)CCN(Cc1nc3ccccc3o1)C2 | 1.66 |
| COc1ccc(-c2ccccc2CCN)c(OC)c1OC | 2.79 |

| Compound | cytotoxicity at 10 µM [%] |
| --- | --- |
| CN(Cc1ccccc1)S(=O)(=O)N1C[C@H](C2CC2)[C@@H](N)C1 | -159 |
| CCOC(=O)C1(Cc2ccccc2)CCCN(Cc2nccn2CC)C1 (stereo unspecified) | 8.82 |
| Cn1cc(CN2CCC(F)(F)C3(CCN(c4ncc(F)cn4)C3)C2)cn1 (stereo unspecified) | 1.2 |
| CN(C)S(=O)(=O)NCC(Cc1cccc(F)c1)N1CCNC1=O (stereo unspecified) | -3.55 |
| COCC1COCCC12CCN(Cc1nccs1)CC2 (stereo unspecified) | 2.31 |
| Cc1cc(C)c(CNC(=O)C2CCCN(c3cnccn3)C2)c(=O)[nH]1 (stereo unspecified) | -13.7 |
| O=C(COCC1CC1)Nc1ncccc1I | 22.5 |
| O=C(O)C1(n2ccc(-c3ccco3)n2)CCN(Cc2cccs2)CC1 | -125 |
| Cc1ccc(OCCCNC(=O)C2(C)CC(=O)N3C=CC=CC3=N2)cc1 (stereo unspecified) | 0.343 |
| COc1ccccc1OC1CCN(Cc2cccnc2)CC1 | -1.7 |
| CC(C)n1c(C2CCCN(CC(=O)NC3CC3)C2)nc2ccccc21 (stereo unspecified) | -5.54 |
| CC(=O)N1CCC(N2CC[C@H](c3nc4cc(C)ccc4o3)C2)CC1 | 2.84 |
| Cc1cc(C(=O)N2CCN(S(C)(=O)=O)[C@@H](C)C2)c(F)cc1F | -1.78 |
| Cc1n[nH]c(=O)c2c(NC(=O)CN3CCC(O)CC3)oc(C)c12 | 1.17 |
| CN(Cc1cccs1)C(=O)CN1CCOC(Cn2cncn2)C1 (stereo unspecified) | -23.7 |
| CC(C)CN1C[C@@H]2C[C@H](C(=O)N3CCCC3)[C@H](C1)O2 | 3.17 |
| COCC(=O)Nc1ccc2c(c1)C1(CCOCC1)CN2CCF | -99.6 |
| COc1cccc(CN2CCC(O)(c3ccc(C)cn3)CC2)c1OC | -107 |
| Cn1c(-c2ccc(F)cc2)cn2cc(C(=O)N3CC[C@@H](O)C3)nc2c1=O | 11.1 |
| CCOc1cccc(C(=O)N2CCN(c3nccc(OC)n3)CC2)c1 | 5.41 |
| Cc1nc(C)n(CC2CCCCN2Cc2cnc(C)s2)n1 (stereo unspecified) | -2.66 |
| COCCN1C[C@@H](C)[C@@]2(COCCN(C(=O)c3ccno3)C2)C1 | 7.4 |
| CCc1ccsc1C(=O)N1CCN(CC(N)=O)CC1 | -1.1 |

| Compound | cytotoxicity at 10 µM [%] |
| --- | --- |
| c1cnnc(N2CCCC2CNCc2nnc(C3CC3)o2)c1 (stereo unspecified) | 1.41 |
| c1cc(CN2CCO[C@H]3[C@H](OCCN4CCCC4)CC[C@@H]32)co1 | 6.49 |
| CC(C)NC(=O)c1n[nH]c(-n2cnnc2)n1 | 1.08 |
| O=C(Cn1c(=O)oc2ccccc21)NCC1(O)CCc2ccccc21 (stereo unspecified) | -17.2 |
| FC(F)(F)c1ccc(CN2CCN(Cc3cscn3)CC2)cc1 | -4.94 |
| CC(C)c1nc(CN(C)S(=O)(=O)c2cccs2)cs1 | -48.8 |
| Cc1ccc(N2CCCC(NCc3ccc(-n4ccnc4)cc3)C2)nn1 (stereo unspecified) | -8.44 |
| CCC(C)(N)c1nc(C(C)C)cc(=O)[nH]1 (stereo unspecified) | 14 |
| CN1C(=O)C2(CCCN(C(=O)c3cccnc3O)C2)c2ccccc21 (stereo unspecified) | -5.21 |
| CC(NC(=O)Nc1cccnc1N1CCOCC1)c1ccccn1 (stereo unspecified) | 0.456 |
| Cn1nccc1C1CCN(Cc2cnn(-c3ccccc3)n2)CC1 | 27.2 |
| Cc1ccc(N2CCCC(N(C)Cc3cc(C)on3)C2)nn1 (stereo unspecified) | 17.5 |
| CCc1ccc(N2CCC(NS(=O)(=O)N(CC)CC)CC2)cc1 | 0.243 |
| CCC(NC1CSCCSC1)c1ccc(S(C)(=O)=O)cc1 (stereo unspecified) | -8.06 |
| O=C(NCc1nn(-c2ccccc2)c2c1CCC2)NC1CCC(O)CC1 (stereo unspecified) | -7.75 |
| CCC(NCc1cccc(Cl)c1)c1ccccc1OCC(=O)NC (stereo unspecified) | -2.65 |
| O=C(CCC1CCCC1)NCc1nnc2ccccn12 | 2.52 |
| COC(=O)C1CCN(C(=O)Cn2nc(C)nc2-c2ccccc2)CC1 | -0.159 |
| Cc1cccc(CN2CCCCC2c2n[nH]cc2-c2cc(C)no2)c1 (stereo unspecified) | 6.5 |
| CC(=O)NC1CCN(c2cc(C3CCNCC3)nc(C)n2)C1 (stereo unspecified) | -1.92 |
| COC(C)(C)c1noc(C2(C#N)CCCCC2)n1 | -2.11 |
| Cc1noc(C)c1CCC(=O)N1CCOCC1CCc1cnccn1 (stereo unspecified) | -3.37 |
| COc1ccc(OC)c(-c2nc(CN(C)Cc3nncn3C)c(C)o2)c1 | -9.57 |

| Compound | cytotoxicity at 10 µM [%] |
| --- | --- |
| COCc1cnc2n1CCN(C1CCC1)C2C (stereo unspecified) | 4.77 |
| CC(C)c1nc(C2CCCN2CCCc2nc3ccccc3o2)no1 (stereo unspecified) | -8.43 |
| CCN(Cc1c(C)nn(C)c1C)C(=O)C1COc2ccccc2C1 (stereo unspecified) | -0.91 |
| N#Cc1ccc(SCCC(=O)O)cc1 | -2.85 |
| COc1cc(NCc2ccccc2-n2cncn2)nc(N)n1 | -11 |
| COc1cccc(NC(=O)NCC(C)(O)CCSC)c1OC (stereo unspecified) | 0.253 |
| COc1cc(OC)cc(N2CCC(NC(=O)c3cccn3C)CC2)c1 | -2.1 |
| Cc1cc(C(=O)NC2CCC3(CCC(=O)N3CC3CC3)CC2)no1 (stereo unspecified) | -0.39 |
| CC(=O)Nc1ccc(/C=C/c2ncc(C(=O)O)s2)cc1 | -3.54 |
| O=C(NC1CCCC1)[C@@H]1CN(Cc2nccs2)C[C@H]2OCC[C@H]21 | 4.91 |
| COC(=O)Cn1c(=O)[nH]c2cn(-c3ccc(Cl)cc3)c(=O)n21 | 23.7 |
| Cc1cc(N2CCC(NC(C)Cc3ccsc3)CC2)nc(N)n1 (stereo unspecified) | 2.22 |
| Cc1ncc(CN(C)CC(O)c2ccc(Br)cc2)s1 (stereo unspecified) | 7.12 |
| Cc1nc(NC(=O)C2CCCN(C(=O)C3CC3)C2)sc1C (stereo unspecified) | 3.71 |
| CC1CCCCN1c1nc2c(c(=O)[nH]1)CCN(Cc1cccnc1)C2 (stereo unspecified) | -6.15 |
| COCc1nc(C2CC2)nn1-c1cccc(F)c1 | 2.64 |
| CCS(=O)(=O)N1CCC(c2nnc(CN3CCCC3)n2C2CC2)CC1 | 14.9 |
| O=C(O)[C@@H]1CN(Cc2c[nH]c(CC3CCCC3)n2)C[C@H]1c1ccccn1 | 3.86 |
| CC(C)N1CC(C(=O)NCCc2csc(-c3ccncc3)n2)CC1=O (stereo unspecified) | -21 |
| CC(C)(C)NC(=O)CN1CCCC(c2ccc(C(=O)O)cc2)C1 (stereo unspecified) | -6.17 |
| Cc1noc(C)c1C(=O)NCC(C)N(C)C (stereo unspecified) | -8.4 |
| CC[C@H](C)Nc1nccc(-c2cnc3sc(C)c(C)n3c2=O)n1 | 11.1 |
| CCc1nc(CN2CCCC(NCc3cc(C)no3)C2)no1 (stereo unspecified) | 1.59 |

| Compound | cytotoxicity at 10 µM [%] |
| --- | --- |
| COc1cccc(Cn2ncnc2CCC(C)N2CCN(C)CC2)c1 (stereo unspecified) | -4.05 |
| c1cnc(N2CCOCC3(CCCN(CC4CCOCC4)C3)C2)nc1 (stereo unspecified) | -8.95 |
| Cc1nc(C)n(CC2CCCCN2CCCN2CCCC2=O)n1 (stereo unspecified) | -2.35 |
| CC(c1nc(C2CC2)no1)N(C)Cc1ccc(C#N)cc1 (stereo unspecified) | 4.15 |
| CCNc1nc2c(s1)C(=O)CN(C(=O)NCc1ccccc1)C2 | 59.1 |
| CS(=O)(=O)N1CCCCC12CCN(C(=O)c1ccccc1)C2 (stereo unspecified) | -148 |
| CCN1C[C@H]2CCN(C(=O)NC)CC[C@H]2S1(=O)=O | 4 |
| COc1c(CNCCNC(=O)c2ccccc2)c(C)nn1C | -4.74 |
| O=C(O)c1ccnc(-c2ccnc(NCCc3cscn3)n2)c1 | 0.852 |
| CC1CCN(c2ccc(NC(=O)CCn3cccn3)cc2)CC1 | -10.6 |
| COCC1CN(Cc2ccc(C)o2)Cc2cnn(CC3CCOCC3)c21 (stereo unspecified) | 1.87 |
| CCOCC(=O)NCC1Cn2nnc(-c3cccc(F)c3)c2CO1 (stereo unspecified) | -1.29 |
| C/C=C(\C)CN1C[C@H](NC(=O)c2cnc(O)cn2)C[C@H]1C(=O)NCC | 7.31 |
| Cc1noc(C)c1C1CCCN1C(=O)CN1CC2(CCNCC2)OC1=O (stereo unspecified) | -5.24 |
| COc1cccc(C2CC(=O)Nc3nc(N4CCCCC4)sc32)c1OC (stereo unspecified) | 10.4 |
| CC(Cn1cncn1)NC(=O)NCc1csc(N(C)C)n1 (stereo unspecified) | 8.42 |
| O=C(C1CCCO1)N1CCC2(CC1)COCCN(Cc1cccnc1)C2 (stereo unspecified) | -108 |
| COCCN1CCN(CCCS(C)(=O)=O)CC1C (stereo unspecified) | -5.5 |
| c1ccc(-c2ccc(CN3CCOC(Cn4cncn4)C3)cc2)cc1 (stereo unspecified) | 9.96 |
